# Assay results reported in ChEMBL document CHEMBL4689842, “EUbOPEN Chemogenomics Library wave 1” (2021).
# “And” between values parts separate entries of the source, which are not always exact repeats. Equal values may be shown once.
# System: HEK-293T
# Test: Multiplex assay against HEK293T;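 as to Population Tubulin-Different-Phenotype (%): share of the cells with healthy nuclei that show this phenotype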
# Format: toxicity, cell-based
# Conditions: human
# Method in brief: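 On a CQ1 microscope at 37°C and 5% CO2, live cells were imaged after compound addition. They had been stained at seeding with Hoechst33342, BioTracker Green Microtubule Cytoskeleton Dye, MitoTracker Red and Annexin V Alexa Fluor 680. CellPathfinder machine-learning gating assigned cells to Hoechst high-intensity objects or normal cells, normal cells to healthy, pyknosed or fragmented nuclei, and pyknosed cells to mitotic or apoptotic. Tubulin, mitochondrial-mass and membrane-permeability phenotypes are per cents of healthy-nucleus cells.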
# [1] = 12 h, 1 µM, compound concentration 1 uM, replicate 1
# [2] = 12 h, 1 µM, compound concentration 1 uM, replicate 2
# [3] = 12 h, 10 µM, compound concentration 10 uM, replicate 1
# [4] = 12 h, 10 µM, compound concentration 10 uM, replicate 2
# [5] = 24 h, 1 µM, compound concentration 1 uM, replicate 1
# [6] = 24 h, 1 µM, compound concentration 1 uM, replicate 2
# [7] = 24 h, 10 µM, compound concentration 10 uM, replicate 1
# [8] = 24 h, 10 µM, compound concentration 10 uM, replicate 2
# [9] = 48 h, 10 µM, compound concentration 10 uM, replicate 1
# [10] = 48 h, 10 µM, compound concentration 10 uM, replicate 2
smiles,measurement,setting,value
CC(C)Oc1ccc(C(=O)N[C@H](CNC(=O)CN(C)C)Cc2ccc(-c3cn4cccc([C@H](C)O)c4n3)cc2)cc1Cl [GSK-923295A],Population Apoptotic (%),[1],15%
same,Population Fragmented Nuclei (%),[1],9%
same,Population Healthy Nuclei (%),[1],61%
same,Population Hoechst High Intensity Objects (%),[1],8%
same,Population Membrane Permeable-Phenotype (%),[1],6%
same,Population Mitochondria Different-Phenotype (%),[1],10%
same,Population Mitotic Cells (%),[1],84%
same,Population Normal (%),[1],91%
same,Population Pyknosed Nuclei (%),[1],28%
same,Population Tubulin-Different-Phenotype (%),[1],15%
same,Total Cell Count,[1],623
same,Population Apoptotic (%),[2],7%
same,Population Fragmented Nuclei (%),[2],6%
same,Population Healthy Nuclei (%),[2],69%
same,Population Hoechst High Intensity Objects (%),[2],2%
same,Population Membrane Permeable-Phenotype (%),[2],3%
same,Population Mitochondria Different-Phenotype (%),[2],12%
same,Population Mitotic Cells (%),[2],92%
same,Population Normal (%),[2],97%
same,Population Pyknosed Nuclei (%),[2],24%
same,Population Tubulin-Different-Phenotype (%),[2],25%
same,Total Cell Count,[2],1239
same,Population Apoptotic (%),[3],33% and 93%
same,Population Fragmented Nuclei (%),[3],22% and 19%
same,Population Healthy Nuclei (%),[3],37% and 22%
same,Population Hoechst High Intensity Objects (%),[3],20% and 23%
same,Population Normal (%),[3],79% and 76%
same,Population Pyknosed Nuclei (%),[3],39% and 58%
same,Population Tubulin-Different-Phenotype (%),[3],82% and 100%
same,Population Healthy Nuclei (%),[4],28% and 73%
same,Population Hoechst High Intensity Objects (%),[4],4%
same,Population Membrane Permeable-Phenotype (%),[4],13% and 21%
same,Population Mitochondria Different-Phenotype (%),[4],86% and 42%
same,Population Mitotic Cells (%),[4],32% and 82%
same,Population Normal (%),[4],95%
same,Population Pyknosed Nuclei (%),[4],62% and 24%
same,Population Tubulin-Different-Phenotype (%),[4],94% and 98%
same,Population Apoptotic (%),[5],10%
same,Population Fragmented Nuclei (%),[5],10%
same,Population Healthy Nuclei (%),[5],65%
same,Population Hoechst High Intensity Objects (%),[5],7%
same,Population Membrane Permeable-Phenotype (%),[5],6%
same,Population Mitochondria Different-Phenotype (%),[5],11%
same,Population Mitotic Cells (%),[5],90%
same,Population Normal (%),[5],92%
same,Population Pyknosed Nuclei (%),[5],24%
same,Population Tubulin-Different-Phenotype (%),[5],23%
same,Total Cell Count,[5],668
same,Population Apoptotic (%),[6],12%
same,Population Fragmented Nuclei (%),[6],13%
same,Population Healthy Nuclei (%),[6],77%
same,Population Hoechst High Intensity Objects (%),[6],4%
same,Population Membrane Permeable-Phenotype (%),[6],4%
same,Population Mitochondria Different-Phenotype (%),[6],8%
same,Population Mitotic Cells (%),[6],87%
same,Population Normal (%),[6],95%
same,Population Pyknosed Nuclei (%),[6],8%
same,Population Tubulin-Different-Phenotype (%),[6],28%
same,Total Cell Count,[6],1632
same,Population Apoptotic (%),[7],92% and 41%
same,Population Fragmented Nuclei (%),[7],19%
same,Population Healthy Nuclei (%),[7],33% and 54%
same,Population Hoechst High Intensity Objects (%),[7],22% and 18%
same,Population Membrane Permeable-Phenotype (%),[7],0% and 19%
same,Population Mitochondria Different-Phenotype (%),[7],100% and 41%
same,Population Normal (%),[7],77% and 81%
same,Population Pyknosed Nuclei (%),[7],47% and 26%
same,Population Tubulin-Different-Phenotype (%),[7],91%
same,Population Fragmented Nuclei (%),[8],8% and 4%
same,Population Healthy Nuclei (%),[8],39% and 72%
same,Population Hoechst High Intensity Objects (%),[8],4% and 7%
same,Population Mitochondria Different-Phenotype (%),[8],94% and 40%
same,Population Normal (%),[8],95% and 92%
same,Population Pyknosed Nuclei (%),[8],51% and 22%
same,Population Tubulin-Different-Phenotype (%),[8],96% and 98%
same,Population Apoptotic (%),[9],87%
same,Population Fragmented Nuclei (%),[9],23%
same,Population Healthy Nuclei (%),[9],46%
same,Population Hoechst High Intensity Objects (%),[9],30%
same,Population Membrane Permeable-Phenotype (%),[9],3%
same,Population Mitochondria Different-Phenotype (%),[9],100%
same,Population Mitotic Cells (%),[9],12%
same,Population Normal (%),[9],69%
same,Population Pyknosed Nuclei (%),[9],29%
same,Population Tubulin-Different-Phenotype (%),[9],88%
same,Total Cell Count,[9],156
same,Population Apoptotic (%),[10],75%
same,Population Fragmented Nuclei (%),[10],10%
same,Population Healthy Nuclei (%),[10],53%
same,Population Hoechst High Intensity Objects (%),[10],15%
same,Population Membrane Permeable-Phenotype (%),[10],9%
same,Population Mitochondria Different-Phenotype (%),[10],86%
same,Population Mitotic Cells (%),[10],24%
same,Population Normal (%),[10],84%
same,Population Pyknosed Nuclei (%),[10],35%
same,Population Tubulin-Different-Phenotype (%),[10],97%
same,Total Cell Count,[10],164
